In ChEMBL document CHEMBL4680236, “Design, synthesis and structure-activity relationships of novel 15-membered macrolides: Quinolone/quinoline-containing sidechains tethered to the C-6 position of azithromycin acylides” (Eur J Med Chem, 2020):
Values after ≈ are worked out from the molar mass of the structure shown.

Tests used:
Assay type in all cases: functional
Haemophilus influenzae [1] = assay: Ratio of MBC to MIC against azithromycin-susceptible Haemophilus influenzae ATCC 49247
Streptococcus pyogenes [2] = assay: Antibacterial activity against MLSB-resistant Streptococcus pyogenes 12-206 harboring ermA gene assessed as reduction in microbial growth
Staphylococcus aureus [3] = assay: Bactericidal activity against MLSB/methicillin-resistant Staphylococcus aureus 15B196
In short: (§1)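 Bacteria were exposed to 1- to 8-fold their MIC of test sample, then transferred to fresh culture medium without antibacterial compound and incubated for the required time. Colonies were then counted. MBC is the lowest concentration giving a reduction in colony number of >3 Log₁₀.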

Haemophilus influenzae [4] = assay: Bactericidal activity against azithromycin-susceptible Haemophilus influenzae ATCC 49247
In short: (§2)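 Bacteria were exposed to 1- to 8-fold MIC of the sample, then transferred to fresh medium without antibacterial. After further incubation, colonies were counted. MBC was taken as the lowest concentration giving a >3 log10 reduction in colony number.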

Staphylococcus aureus [5] = assay: Antibacterial activity against MLSB/methicillin-resistant Staphylococcus aureus 15B196 assessed as reduction in microbial growth
Streptococcus pneumoniae [6] = assay: Antibacterial activity against penicillin-susceptible Streptococcus pneumoniae PU09 harboring mef gene assessed as reduction in microbial growth
Streptococcus pneumoniae [7] = assay: Antibacterial activity against MLSB-resistant Streptococcus pneumoniae 07P390 harboring ermB gene assessed as reduction in microbial growth
Staphylococcus aureus [8] = assay: Antibacterial activity against MLSB/methicillin/ciprofloxacin-resistant Staphylococcus aureus PU32 harboring ermA gene assessed as reduction in microbial growth
Streptococcus pneumoniae [9] = assay: Ratio of MBC to MIC against MLSB-resistant Streptococcus pneumoniae 07P390 harboring ermB
Streptococcus pyogenes [10] = assay: Ratio of MBC to MIC against MLSB-resistant Streptococcus pyogenes 12-206 harboring ermA gene
Staphylococcus aureus [11] = assay: Bactericidal activity against MLSB/methicillin/ciprofloxacin-resistant Staphylococcus aureus PU32 harboring ermA gene; in short: as §1
Streptococcus pneumoniae [12] = assay: Ratio of MBC to MIC against penicillin-susceptible Streptococcus pneumoniae PU09
Streptococcus pneumoniae [13] = assay: Antibacterial activity against Erythromycin-susceptible Streptococcus pneumoniae ATCC 49619 assessed as reduction in microbial growth
Haemophilus influenzae [14] = assay: Antibacterial activity against azithromycin-susceptible Haemophilus influenzae ATCC 49247 assessed as reduction in microbial growth
Streptococcus pyogenes [15] = assay: Bactericidal activity against MLSB-resistant Streptococcus pyogenes 12-206 harboring ermA gene; in short: as §1
Streptococcus pneumoniae [16] = assay: Bactericidal activity against MLSB-resistant Streptococcus pneumoniae 07P390 harboring ermB gene assessed as reduction in microbial growth; in short: as §1
Streptococcus pneumoniae [17] = assay: Bactericidal activity against Erythromycin-susceptible Streptococcus pneumoniae ATCC 49619; in short: as §2
Streptococcus pneumoniae [18] = assay: Bactericidal activity against penicillin-susceptible Streptococcus pneumoniae PU09 harboring mef gene; in short: as §1
Streptococcus pneumoniae [19] = assay: Ratio of MBC to MIC against Erythromycin-susceptible Streptococcus pneumoniae ATCC 49619
Staphylococcus aureus [20] = assay: Antibacterial activity against MLSB/methicillin/ciprofloxacin-resistant Staphylococcus aureus PU32 harboring ermA gene assessed as reduction in microbial growth relative to ciprofloxacin
Staphylococcus aureus [21] = assay: Antibacterial activity against MLSB/methicillin-resistant Staphylococcus aureus 15B196 assessed as reduction in microbial growth relative to ciprofloxacin
Haemophilus influenzae [22] = assay: Antibacterial activity against azithromycin-susceptible Haemophilus influenzae ATCC 49247 assessed as reduction in microbial growth relative to ciprofloxacin
Staphylococcus aureus [23] = assay: Ratio of MBC to MIC against MLSB/methicillin/ciprofloxacin-resistant Staphylococcus aureus PU32 harboring ermA gene
Staphylococcus aureus [24] = assay: Ratio of MBC to MIC against MLSB/methicillin-resistant Staphylococcus aureus 15B196
Escherichia coli [25] = assay: Antibacterial activity against Escherichia coli JW5503-KanS depletion of toIC efflux gene assessed as reduction in microbial growth
Escherichia coli [26] = assay: Antibacterial activity against Escherichia coli JW5503-1 depletion of toIC efflux gene assessed as reduction in microbial growth

| SMILES | Ratio (Haemophilus influenzae [1]) | MIC (Streptococcus pyogenes [2]) [µg/mL] | MBC (Staphylococcus aureus [3]) [µg/mL] | MBC (Haemophilus influenzae [4]) [µg/mL] | MIC (Staphylococcus aureus [5]) [µg/mL] | MIC (Streptococcus pneumoniae [6]) [µg/mL] | MIC (Streptococcus pneumoniae [7]) [µg/mL] | MIC (Staphylococcus aureus [8]) [µg/mL] | Ratio (Streptococcus pneumoniae [9]) | Ratio (Streptococcus pyogenes [10]) | MBC (Staphylococcus aureus [11]) [µg/mL] | Ratio (Streptococcus pneumoniae [12]) | MIC (Streptococcus pneumoniae [13]) [µg/mL] | MIC (Haemophilus influenzae [14]) [µg/mL] | MBC (Streptococcus pyogenes [15]) [µg/mL] | MBC (Streptococcus pneumoniae [16]) [µg/mL] | MBC (Streptococcus pneumoniae [17]) [µg/mL] | MBC (Streptococcus pneumoniae [18]) [µg/mL] | Ratio (Streptococcus pneumoniae [19]) | Ratio (Staphylococcus aureus [23]) | also measured |
| --- | --- | --- | --- | --- | --- | --- | --- | --- | --- | --- | --- | --- | --- | --- | --- | --- | --- | --- | --- | --- | --- |
| CC[C@H]1OC(=O)[C@H](C)[C@@H](OC(=O)Cc2ccccn2)[C@H](C)[C@@H](O[C@@H]2O[C@H](C)C[C@H](N(C)C)[C@H]2O)[C@](C)(OC(=O)CCNCCC#Cc2ccc3c(c2)c(=O)c(C(=O)O)cn3C2CC2)C[C@@H](C)CN(C)[C@H](C)[C@@H](O)[C@]1(C)O | 2 | 16 | > 256 | 64 (≈ 60.4 µM) | > 256 | 2 | 64 | 128 | 4 | 8 | > 256 | 2 | 0.25 | 32 | 128 (≈ 121 µM) | 256 | 0.5 (≈ 0.472 µM) | 4 (≈ 3.77 µM) | 2 | – | – |
| CC[C@H]1OC(=O)[C@H](C)[C@@H](O[C@H]2C[C@@](C)(OC)[C@@H](O)[C@H](C)O2)[C@H](C)[C@@H](O[C@@H]2O[C@H](C)C[C@H](N(C)C)[C@H]2O)[C@](C)(OC)C[C@@H](C)C(=O)[C@H](C)[C@@H](O)[C@]1(C)O [CLARITHROMYCIN] | – | > 256 | – | – | ≥ 16 | 8 | > 256 | 64 | – | – | – | – | – | 16 | – | – | – | – | – | – | fold change (FC) (Staphylococcus aureus [20]): 0.11; fold change (FC) (Staphylococcus aureus [21]): >57; fold change (FC) (Haemophilus influenzae [22]): 1768 |
| CC[C@H]1OC(=O)[C@H](C)[C@@H](OC(=O)Cc2ccccn2)[C@H](C)[C@@H](O[C@@H]2O[C@H](C)C[C@H](N(C)C)[C@H]2O)[C@](C)(OC(=O)CCN2CCN(c3cc4c(cc3F)c(=O)c(C(N)=O)cn4C3CC3)CC2)C[C@@H](C)CN(C)[C@H](C)[C@H]2OC(=O)O[C@@]21C | – | 16 | > 256 | > 256 | 32 | 8 | 32 | 32 | 1 | 1 | > 256 | 2 | 4 | 256 | 16 (≈ 14.3 µM) | 32 | 8 (≈ 7.14 µM) | 16 (≈ 14.3 µM) | 2 | >8 | Ratio (Staphylococcus aureus [24]): >8 |
| CC[C@H]1OC(=O)[C@H](C)[C@@H](OC(=O)Cc2ccccn2)[C@H](C)[C@@H](O[C@@H]2O[C@H](C)C[C@H](N(C)C)[C@H]2O)[C@](C)(OC(=O)CCNCC#Cc2cnc3ccccc3c2)C[C@@H](C)CN(C)[C@H](C)[C@@H](O)[C@]1(C)O | 1 | – | > 256 | 4 (≈ 4.23 µM) | 128 | 2 | 1 | 2 | >8 | – | 8 (≈ 8.45 µM) | 1 | 0.125 | 4 | – | > 8 | 0.125 (≈ 0.132 µM) | 2 (≈ 2.11 µM) | 1 | 4 | – |
| CC[C@H]1OC(=O)[C@H](C)C(=O)[C@H](C)[C@@H](O[C@@H]2O[C@H](C)C[C@H](N(C)C)[C@H]2O)[C@](C)(OC)C[C@@H](C)C(=O)[C@H](C)[C@H]2N(CCCCn3cnc(-c4cccnc4)c3)C(=O)O[C@]12C [TELITHROMYCIN] | – | 0.25 | – | – | 4 | 0.25 | 0.016 | 2 | >8 | – | – | 2 | ≤ 0.008 | 4 | – | > 0.125 | ≤ 0.008 | 0.5 (≈ 0.616 µM) | – | – | fold change (FC) (Staphylococcus aureus [20]): 0.0032; fold change (FC) (Staphylococcus aureus [21]): >52; fold change (FC) (Haemophilus influenzae [22]): 407 |
| CC[C@H]1OC(=O)[C@H](C)[C@@H](OC(=O)Cc2cccnc2)[C@H](C)[C@@H](O[C@@H]2O[C@H](C)C[C@H](N(C)C)[C@H]2O)[C@](C)(OC(=O)CCNCCC#Cc2ccc3c(c2)c(=O)c(C(=O)O)cn3C2CC2)C[C@@H](C)CN(C)[C@H](C)[C@H]2OC(=O)O[C@@]21C | 2 | 64 | > 256 | 64 (≈ 58.9 µM) | 256 | 4 | 64 | 128 | 2 | 1 | > 256 | 4 | 2 | 32 | 64 (≈ 58.9 µM) | 128 | 8 (≈ 7.36 µM) | 16 (≈ 14.7 µM) | 4 | – | – |
| CC[C@H]1OC(=O)[C@H](C)[C@@H](OC(=O)Cc2ccccn2)[C@H](C)[C@@H](O[C@@H]2O[C@H](C)C[C@H](N(C)C)[C@H]2O)[C@](C)(OC(=O)CCNCCC#Cc2ccc3ncccc3c2)C[C@@H](C)CN(C)[C@H](C)[C@@H](O)[C@]1(C)O | 2 | 2 | > 256 | 8 (≈ 8.33 µM) | > 256 | 0.5 | 32 | 4 | – | >8 | > 32 | 2 | 0.03 | 4 | > 16 | 64 | 0.03 (≈ 0.0312 µM) | 1 (≈ 1.04 µM) | 1 | >8 | fold change (FC) (Staphylococcus aureus [20]): 0.0054; fold change (FC) (Staphylococcus aureus [21]): >44; fold change (FC) (Haemophilus influenzae [22]): 344 |
| O=C(O)c1cn(C2CC2)c2cc(N3CCNCC3)c(F)cc2c1=O [CIPROFLOXACIN] | – | 0.5 | 0.5 (≈ 1.51 µM) | 0.008 (≈ 0.0241 µM) | 0.5 | 2 | 2 | 256 | – | – | > 256 | – | 2 | – | – | – | – | – | – | – | MIC (Escherichia coli [25]): ≤ 0.064 µg/mL; MIC (Escherichia coli [26]): ≤ 0.064 µg/mL |
| CC[C@H]1OC(=O)[C@H](C)[C@@H](OC(=O)Cc2ccccn2)[C@H](C)[C@@H](O[C@@H]2O[C@H](C)C[C@H](N(C)C)[C@H]2O)[C@](C)(OC(=O)CCNCCCCc2cnc3ccccc3c2)C[C@@H](C)CN(C)[C@H](C)[C@@H](O)[C@]1(C)O | 2 | – | > 256 | 32 (≈ 33.2 µM) | 256 | 4 | 8 | 4 | 4 | – | 16 (≈ 16.6 µM) | 1 | 0.25 | 16 | – | 32 | 0.5 (≈ 0.519 µM) | 4 (≈ 4.15 µM) | 2 | 4 | – |
| CC[C@H]1OC(=O)[C@H](C)[C@@H](OC(=O)Cc2ccccn2)[C@H](C)[C@@H](O[C@@H]2O[C@H](C)C[C@H](N(C)C)[C@H]2O)[C@](C)(OC(=O)CCNCC/C=C/c2cnc3ccccc3c2)C[C@@H](C)CN(C)[C@H](C)[C@@H](O)[C@]1(C)O | 2 | – | > 256 | 16 (≈ 16.6 µM) | 64 | 1 | 4 | 2 | >8 | – | 8 (≈ 8.31 µM) | 1 | 0.125 | 8 | – | > 32 | 0.125 (≈ 0.13 µM) | 1 (≈ 1.04 µM) | 1 | 4 | Ratio (Staphylococcus aureus [24]): >4 |
